From ChEMBL document CHEMBL1765024, “Fluorescent cyclin-dependent kinase inhibitors block the proliferation of human breast cancer cells” (Bioorg Med Chem, 2011)
The source made the active and inactive calls. The rule behind the calls is not given here.

What was measured:
[1] = test system: MCF7; assay: Induction of apoptosis in human MCF7 cells assessed as late apoptotic cells at 10 uM after 24 hrs using annexinV-propidium iodide staining by flow cytometry (reference value: 13.35%); type: functional
[2] = test system: MDA-MB-231; assay: Induction of apoptosis in human MDA-MB-231 cells assessed as decrease in caspase 7 protein level at 40 uM after 48 hrs by Western blotting; type: functional, cell-based
Method in brief: (§1)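 Cells treated with vehicle or compound, then lysed in NP-40/Triton X-100 buffer with protease and phosphatase inhibitors. Lysate protein measured by BCA, and equal protein run on 10% SDS–PAGE and transferred to PVDF. Blocked overnight in 5% milk/TBST, primary antibody 2 h, HRP secondary 1 h, ECL detection.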

[3] = test system: MDA-MB-231; assay: Antiproliferative activity against estrogen receptor-deficient human MDA-MB-231 cells after 48 hrs by WST-1 assay; type: functional, cell-based; conditions: MDA-MB-231, 48 h
Method in brief: (§2)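 Cells seeded at 3000/well in DMEM with 10% FBS and left 24 h. Compounds in DMSO were serially diluted in medium (1–100 µM) and added in triplicate. WST-1 was read 48 h after addition: 2–3 h incubation, absorbance at 450 nm with 630 nm reference. IC50 interpolated from log concentration versus fraction surviving; mean (SEM) of triplicate experiments.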

[4] = test system: MDA-MB-231; assay: Cell cycle arrest in human MDA-MB-231 cells assessed as accumulation at G2/M phase treated at 5 uM for 24 hrs measured after drug washout following 48 hrs growth recovery using propidium iodide staining by flow cytometry; type: functional, cell-based
Method in brief: (§3)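 Exponentially growing cells exposed 24 h, then held a further 48 h in compound-free medium. Cells trypsinized, pelleted, PBS-washed, permeabilized in 70% ethanol, stained 30 min in the dark at room temperature with PI plus RNase, and analysed by flow cytometry. Phase percentages given after subtracting untreated control. Mean of triplicate experiments.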

[5] = test system: MCF7; assay: Induction of apoptosis in human MCF7 cells assessed as viable cells at 10 uM after 24 hrs using annexinV-propidium iodide staining by flow cytometry (reference value: 70.32%); type: functional; conditions: MCF7, 24 h, read-out: Activity
[6] = test system: MCF7; assay: Induction of apoptosis in human MCF7 cells assessed as early apoptotic cells at 10 uM after 24 hrs using annexinV-propidium iodide staining by flow cytometry (reference value: 4.24%); type: functional
[7] = test system: MCF7; assay: Induction of apoptosis in human MCF7 cells assessed as necrotic cells at 10 uM after 24 hrs using annexinV-propidium iodide staining by flow cytometry (reference value: 12.09%); type: functional
[8] = test system: MDA-MB-231; assay: Induction of apoptosis in human MDA-MB-231 cells assessed as increase in Bax protein level at 40 uM after 48 hrs by Western blotting; type: functional, cell-based; method in brief: as §1
[9] = target: Cyclin-dependent kinase 7/ cyclin H (Homo sapiens) (UniProt P51946+P50613); assay: Inhibition of human CDK7/cyclinH/MAT1 at 0.1 uM after 40 mins relative to control; type: protein-complex assay
Method in brief: (§4)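 Radiometric screen at 100 nM compound against purified human CDK/cyclin (5–10 mU). Incubation 40 min at room temperature, stopped with phosphoric acid. Read by filtermat scintillation. Activity expressed as % of control, N = 2.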

[10] = test system: MDA-MB-231; assay: Induction of apoptosis in human MDA-MB-231 cells assessed as decrease in caspase 3 protein level at 40 uM after 48 hrs by Western blotting; type: functional, cell-based; method in brief: as §1
[11] = test system: MDA-MB-231; assay: Induction of apoptosis in human MDA-MB-231 cells assessed as decrease in Bcl2 protein level at 40 uM after 48 hrs by Western blotting; type: functional, cell-based; method in brief: as §1
[12] = test system: MDA-MB-231; assay: Cell cycle arrest in human MDA-MB-231 cells assessed as accumulation at G2/M phase treated at 10 uM for 24 hrs measured after drug washout following 48 hrs growth recovery using propidium iodide staining by flow cytometry; type: functional, cell-based; method in brief: as §3
[13] = target: CDK9/cyclin T1 (Homo sapiens) (UniProt O60563+P50750); assay: Inhibition of at human CDK9/cyclin T1 at 0.1 uM after 40 mins relative to control; type: protein-complex assay; method in brief: as §4
[14] = target: Cyclin-dependent kinase 1/cyclin B1 (Homo sapiens) (UniProt P06493+P14635); conditions: at 0.1 µM
[15] = test system: MDA-MB-231; assay: Induction of apoptosis in human MDA-MB-231 cells assessed as reduction of cdc2 phosphorylation at Y15 regulatory site at 10 uM after 24 hrs by Western blot analysis; type: functional, cell-based
Method in brief: (§5)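 MDA-MB-231 cells were treated with 10 µM compound for 1, 3, 6, 12 and 24 h and lysed. Equal protein was resolved by 10% SDS–PAGE and immunoblotted for phospho-cdc2 (T161, Y15), cdc2 and cyclin B, with actin as loading standard and ECL detection.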

[16] = test system: MDA-MB-231; assay: Antiproliferative activity against estrogen receptor-deficient human MDA-MB-231 cells at 100 uM after 48 hrs by WST-1 assay; type: functional, cell-based
Method in brief: (§6)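 Cells seeded at 3000/well in DMEM with 10% FBS and left 24 h, then given compound from DMSO stock diluted in medium at 100 µM. Survival read by WST-1 48 h after addition: 2–3 h incubation, absorbance at 450 nm with 630 nm reference; triplicate experiments.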

[17] = target: T1, Cyclin-dependent kinase 5/CDK5 activator 1 (Homo sapiens) (UniProt Q00535+Q15078); conditions: at 0.1 µM
[18] = test system: MCF7; assay: Antiproliferative activity against human MCF7 cells expressing estrogen receptor after 48 hrs by WST-1 assay; type: functional, cell-based; conditions: MCF7, 48 h; method in brief: as §2
[19] = target: T1, Cyclin-dependent kinase 5/CDK5 activator 1 (Homo sapiens); conditions: at 0.1 µM; remark: listed apart in the source
[20] = test system: MCF7; assay: Antiproliferative activity against human MCF7 cells expressing estrogen receptor at 100 uM after 48 hrs by WST-1 assay; type: functional, cell-based; method in brief: as §6
[21] = target: CDK3/cyclin E (Homo sapiens) (UniProt P24864+O96020+Q00526); assay: Inhibition of human CDK3/cyclin E at 0.1 uM after 40 mins relative to control; type: protein-complex assay; method in brief: as §4
[22] = test system: MDA-MB-231; assay: Induction of apoptosis in human MDA-MB-231 cells assessed as reduction of cdc2 phosphorylation at T161 catalytic site at 10 uM after 24 hrs by Western blot analysis; type: functional, cell-based; method in brief: as §5
[23] = Antiproliferative activity against human CL 10.3 cells expressing p-glycoprotein after 72 hrs by WST-1 assay; type: functional, cell-based
Method in brief: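 MCF-7 and its P-glycoprotein-overexpressing MDR subline CL 10.3 were grown in DMEM with 10% heat-inactivated FBS. Compounds in DMSO were serially diluted in medium and given to cells for 72 h. Read-out was WST-1 reduction (450 nm, 630 nm reference). IC50 interpolated from log concentration versus fraction surviving; mean (SEM) of triplicates. Ratio is CL 10.3 IC50 over MCF-7 IC50.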

[24] = test system: MDA-MB-231; assay: Induction of apoptosis in human MDA-MB-231 cells assessed as decrease in caspase 3 protein level at 10 uM after 48 hrs by Western blotting; type: functional, cell-based
[25] = test system: MCF7; assay: Cell cycle arrest in human MCF7 cells assessed as accumulation at G2/M phase at 5 to 10 uM after 16 to 40 hrs using propidium iodide staining by flow cytometry; type: functional, cell-based
Method in brief: (§7)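 Asynchronous cells were treated with 5 or 10 µM compound or DMSO for 24 h (also 16 and 40 h). They were trypsinized, washed in PBS and fixed/permeabilized in 70% ethanol. Staining was with RNase and propidium iodide for 30 min in the dark at room temperature, followed by flow cytometry. Phase percentages are given minus DMSO control; mean of triplicates.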

[26] = test system: MDA-MB-231; assay: Cell cycle arrest in human MDA-MB-231 cells assessed as accumulation at G2/M phase at 5 to 10 uM after 16 to 40 hrs using propidium iodide staining by flow cytometry; type: functional, cell-based; method in brief: as §7
[27] = test system: MCF7; assay: Cell cycle arrest in human MCF7 cells assessed as accumulation at G2/M phase at 5 to 10 uM after 24 hrs using propidium iodide staining by flow cytometry; type: functional, cell-based; method in brief: as §7
[28] = test system: MCF7; assay: Induction of apoptosis in human MCF7 cells assessed as aberrant gross morphological changes at 10 uM after 48 hrs using propidium iodide staining by confocal microscopic analysis; type: functional, cell-based
[29] = test system: MDA-MB-231; assay: Cell cycle arrest in human MDA-MB-231 cells assessed as accumulation at sup G1 phase at 5 to 10 uM after 24 hrs using propidium iodide staining by flow cytometry; type: functional, cell-based; method in brief: as §7
[30] = test system: MDA-MB-231; assay: Induction of apoptosis in human MDA-MB-231 cells assessed as increase in Bax protein level at 10 uM after 48 hrs by Western blotting; type: functional, cell-based
Method in brief: (§8)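 MDA-MB-231 cells were treated with vehicle or 10 µM compound for 48 h (and 72 h). Lysates were cleared and protein measured by BCA. Equal protein was run on 10% SDS–PAGE and transferred to PVDF, blocked in 5% milk overnight, and probed 2 h with anti-Bcl-2, Bax or PARP. HRP secondary was applied for 1 h, with ECL detection.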

[31] = test system: MDA-MB-231; assay: Induction of apoptosis in human MDA-MB-231 cells assessed as aberrant gross morphological changes at 10 uM after 48 hrs using propidium iodide staining by confocal microscopic analysis; type: functional, cell-based
[32] = test system: MDA-MB-231; assay: Induction of apoptosis in human MDA-MB-231 cells assessed as induction of PARP cleavage at 10 uM after 48 hrs by Western blotting; type: functional, cell-based; method in brief: as §8
[33] = test system: MCF7; assay: Induction of apoptosis in human MCF7 cells assessed as decrease in cell number at 10 uM after 48 hrs using propidium iodide staining by confocal microscopic analysis; type: functional, cell-based
[34] = test system: MDA-MB-231; assay: Induction of apoptosis in human MDA-MB-231 cells assessed as decrease in caspase 7 protein level at 10 uM after 48 hrs by Western blotting; type: functional, cell-based
[35] = test system: MCF7; assay: Cell cycle arrest in human MCF7 cells assessed as accumulation at sub G1 phase at 5 to 10 uM after 24 hrs using propidium iodide staining by flow cytometry; type: functional, cell-based; method in brief: as §7
[36] = test system: MDA-MB-231; assay: Cell cycle arrest in human MDA-MB-231 cells assessed as accumulation at G2/M phase at 5 to 10 uM after 24 hrs using propidium iodide staining by flow cytometry; type: functional, cell-based; method in brief: as §7
[37] = test system: MDA-MB-231; assay: Induction of apoptosis in human MDA-MB-231 cells assessed as decrease in Bcl2 protein level at 10 uM after 48 hrs by Western blotting; type: functional, cell-based; method in brief: as §8
[38] = test system: MDA-MB-231; assay: Induction of apoptosis in human MDA-MB-231 cells assessed as decrease in cell number at 10 uM after 48 hrs using propidium iodide staining by confocal microscopic analysis; type: functional, cell-based

T1 sequence (Q00535 whole entry): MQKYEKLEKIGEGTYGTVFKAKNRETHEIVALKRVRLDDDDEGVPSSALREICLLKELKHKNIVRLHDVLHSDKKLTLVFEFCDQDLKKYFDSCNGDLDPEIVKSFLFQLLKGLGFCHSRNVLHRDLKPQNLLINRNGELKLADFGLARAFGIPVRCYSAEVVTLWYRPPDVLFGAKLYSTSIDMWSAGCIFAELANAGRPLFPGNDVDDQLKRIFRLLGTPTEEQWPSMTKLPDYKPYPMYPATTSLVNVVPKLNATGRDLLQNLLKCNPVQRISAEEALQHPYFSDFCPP
T1 sequence (Q15078 99-307 partner limits assumed): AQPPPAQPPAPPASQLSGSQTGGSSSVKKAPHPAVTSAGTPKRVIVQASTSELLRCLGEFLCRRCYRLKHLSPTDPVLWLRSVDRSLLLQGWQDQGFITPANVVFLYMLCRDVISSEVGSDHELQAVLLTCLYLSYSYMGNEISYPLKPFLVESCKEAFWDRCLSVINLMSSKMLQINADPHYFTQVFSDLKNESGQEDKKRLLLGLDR
CDK3/cyclin E (Homo sapiens), sequence (O96020 whole entry, looked up): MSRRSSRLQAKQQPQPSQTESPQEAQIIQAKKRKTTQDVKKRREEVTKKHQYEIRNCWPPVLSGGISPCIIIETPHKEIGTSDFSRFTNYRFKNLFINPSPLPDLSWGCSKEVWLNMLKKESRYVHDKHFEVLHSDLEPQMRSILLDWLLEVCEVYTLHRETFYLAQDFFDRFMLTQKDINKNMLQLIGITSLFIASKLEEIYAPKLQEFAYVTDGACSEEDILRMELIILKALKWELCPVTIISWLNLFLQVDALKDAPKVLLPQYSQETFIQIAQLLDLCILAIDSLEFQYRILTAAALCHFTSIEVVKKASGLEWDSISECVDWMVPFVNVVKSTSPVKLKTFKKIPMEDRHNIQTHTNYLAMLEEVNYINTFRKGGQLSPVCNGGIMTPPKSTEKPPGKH
CDK3/cyclin E (Homo sapiens), sequence (P24864 whole entry, looked up): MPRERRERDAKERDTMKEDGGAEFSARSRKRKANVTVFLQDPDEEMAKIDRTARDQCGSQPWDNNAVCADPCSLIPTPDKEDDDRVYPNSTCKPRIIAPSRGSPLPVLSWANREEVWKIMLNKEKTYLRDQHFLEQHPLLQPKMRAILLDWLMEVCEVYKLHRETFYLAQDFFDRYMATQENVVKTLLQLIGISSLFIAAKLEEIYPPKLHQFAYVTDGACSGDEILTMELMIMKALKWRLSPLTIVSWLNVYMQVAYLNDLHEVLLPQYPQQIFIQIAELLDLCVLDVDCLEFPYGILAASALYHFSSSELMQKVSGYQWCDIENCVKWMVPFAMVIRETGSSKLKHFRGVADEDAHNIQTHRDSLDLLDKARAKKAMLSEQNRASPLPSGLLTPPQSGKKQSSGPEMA
CDK3/cyclin E (Homo sapiens), sequence (Q00526 whole entry, looked up): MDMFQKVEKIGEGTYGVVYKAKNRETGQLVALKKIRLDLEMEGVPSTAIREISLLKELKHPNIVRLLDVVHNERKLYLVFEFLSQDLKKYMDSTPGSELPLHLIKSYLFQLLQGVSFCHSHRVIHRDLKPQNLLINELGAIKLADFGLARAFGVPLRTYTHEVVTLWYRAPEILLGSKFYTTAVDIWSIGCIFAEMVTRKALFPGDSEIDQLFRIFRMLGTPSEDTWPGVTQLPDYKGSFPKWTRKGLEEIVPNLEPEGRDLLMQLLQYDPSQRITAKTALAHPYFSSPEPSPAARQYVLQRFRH
Cyclin-dependent kinase 1/cyclin B1 (Homo sapiens), sequence (P06493 whole entry, looked up): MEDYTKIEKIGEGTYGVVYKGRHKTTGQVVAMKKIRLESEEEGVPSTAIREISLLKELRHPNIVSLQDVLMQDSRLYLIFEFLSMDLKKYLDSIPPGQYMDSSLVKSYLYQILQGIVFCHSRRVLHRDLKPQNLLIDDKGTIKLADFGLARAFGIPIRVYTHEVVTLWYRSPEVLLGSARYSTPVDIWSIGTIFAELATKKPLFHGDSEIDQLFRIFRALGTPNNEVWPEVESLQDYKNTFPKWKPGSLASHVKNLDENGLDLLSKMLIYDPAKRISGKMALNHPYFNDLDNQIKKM
Cyclin-dependent kinase 1/cyclin B1 (Homo sapiens), sequence (P14635 whole entry, looked up): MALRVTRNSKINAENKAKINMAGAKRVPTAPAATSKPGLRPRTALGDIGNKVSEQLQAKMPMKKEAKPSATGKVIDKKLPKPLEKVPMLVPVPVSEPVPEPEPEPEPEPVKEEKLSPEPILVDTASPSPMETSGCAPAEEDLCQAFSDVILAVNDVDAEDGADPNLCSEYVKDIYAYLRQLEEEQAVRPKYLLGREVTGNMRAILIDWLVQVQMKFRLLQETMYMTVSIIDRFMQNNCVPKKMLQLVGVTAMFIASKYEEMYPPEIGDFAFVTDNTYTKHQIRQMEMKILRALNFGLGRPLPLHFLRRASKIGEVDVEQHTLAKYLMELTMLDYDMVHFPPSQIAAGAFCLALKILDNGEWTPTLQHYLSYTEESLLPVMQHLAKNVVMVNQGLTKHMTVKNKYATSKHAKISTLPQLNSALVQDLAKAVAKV

Row | SMILES | Activity [1] [%] | IC50 [3] [µM] | viability at 10 µM [5] [%] | Activity [6] [%] | Activity [7] [%] | inhibition [9] [%] | inhibition [13] [%] | inhibition [14] [%] | inhibition [17] [%] | IC50 [18] [µM] | inhibition [19] [%] | inhibition [21] [%] | other results
1 | CC[C@H](CO)Nc1nc(NCc2ccccc2)c2ncn(C(C)C)c2n1 [SELICICLIB] | 13.2 | 54.6 | 73.1 | 7.13 | 6.56 | 26 | 19 |  |  |  |  |  | Activity [2]: inactive; Activity [4]: inactive; Activity [8]: inactive; Activity [10]: inactive; Activity [11]: inactive; Activity [12]: inactive
2 | CC(C)[C@H](CO)Nc1nc(Nc2ccc(C(=O)O)c(Cl)c2)c2ncn(C(C)C)c2n1 [PURVALANOL B] |  | > 100 |  |  |  | 66 | 22 | 78 | 97 | > 100 | 97 | 89 | Activity [15]: inactive; Activity [16]: inactive; Activity [20]: inactive; Activity [22]: inactive
3 | CC(=O)O[C@H]1C(=O)[C@@]2(C)[C@H]([C@H](OC(=O)c3ccccc3)[C@]3(O)C[C@H](OC(=O)[C@H](O)[C@@H](NC(=O)c4ccccc4)c4ccccc4)C(C)=C1C3(C)C)[C@]1(OC(C)=O)CO[C@@H]1C[C@@H]2O [PACLITAXEL] |  |  |  |  |  |  |  |  |  |  |  |  | IC50 [23]: > 50 µM
4 | CC[C@H](CO)Nc1nc(Nc2ccc(C(=O)NCCNS(=O)(=O)c3cccc4c(N(C)C)cccc34)c(Cl)c2)c2ncn(C(C)C)c2n1 | 16.74 | 4.86 | 52.3 | 8.87 | 22.14 | 57 | 44 | 16 | 76 | 19.1 | 67 | 40 | Activity [24]: Active; Activity [25]: Active; Activity [26]: Active; Activity [27]: Active; Activity [28]: Active; Activity [29]: Active; Activity [30]: Active; Activity [31]: Active; Activity [32]: Active; Activity [33]: Active; Activity [34]: Active; Activity [35]: Active; Activity [36]: Active; Activity [37]: Active; Activity [38]: Active
5 | CN(C)c1cccc2c(S(=O)(=O)NCCN)cccc12 [DANSYL ETHYLENEDIAMINE] |  | > 100 |  |  |  |  |  |  |  | > 100 |  |  | 
